Active and inactive are the calls of the source. The calls are words filed in the database; no cut-off is given here.

Data set [1] deals with T1, Free fatty acid receptor 1 (Homo sapiens, UniProt O14842). The data set is described as follows: Agonist activity at human FFA1 expressed in CHO cells assessed as intracellular Ca2+ level at 100 nM measured for 90 secs by Fluo-4 AM-based FLIPR assay. Format: functional, cell-based. An outline of the steps:
(§1)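 CHO cells stably expressing human FFA1 (NM_005303), 15K cells/well, cultured overnight at 37 °C in 5% CO2. Cells were washed with HBSS, then loaded for 60 min at 37 °C with Fluo 4-AM 2.5 μg/mL, fatty acid-free BSA 0.1% and probenecid 2.5 mmol/L. Single screening concentration added and Ca2+ flux read on FLIPR Tetra for 90 s. Activity = (A−B)/(C−B)×100 against vehicle (B) and 10 μM γ-linolenic acid (C). Mean of three independent experiments.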

In data set [2] the target is T1, Free fatty acid receptor 1. The data set is described as follows: Agonist activity at human FFA1 expressed in CHO cells assessed as intracellular Ca2+ level at 300 nM measured for 90 secs by Fluo-4 AM-based FLIPR assay. Format: functional, cell-based. Summed up: as §1
Data set [3] deals with Mus musculus. Briefly: Decrease in plasma glucose level in po dosed ICR mouse administered as single dose 30 mins prior to glucose challenge measured up to 120 mins by OGTT. Format: functional, organism-based. An outline of the steps: (§2)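 Male ICR mice, 10 weeks old, fasted 12 h and randomized (n = 6/group). Single oral dose in 0.5% CMC (10 mL/kg), followed 30 min later by oral glucose 3 g/kg as a 30% solution. Tail-vein blood at −30, 0, 15, 30, 45, 60 and 120 min, glucose read with test strips. Mean ± SEM, two-tailed Student's t-test against vehicle.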

The target in data set [4] is T1, Free fatty acid receptor 1. Briefly: Agonist activity at human FFA1 expressed in CHO cells assessed as intracellular Ca2+ level measured for 90 secs by Fluo-4 AM-based FLIPR assay. Format: functional, cell-based. Summed up: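 Calcium flux in CHO cells stably expressing human FFA1, plated at 15K cells/well overnight, loaded 60 min at 37 °C with Fluo 4-AM (2.5 μg/mL), 0.1% fatty acid-free BSA and 2.5 mmol/L probenecid. Various concentrations added and read by FLIPR for 90 s. Response normalised to vehicle and 10 μM γ-linolenic acid. EC50 from concentration–response fit, mean of three independent determinations.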

The subject of data set [5] is Mus musculus. Briefly: Antihyperglycemic activity in STZ-induced type 2 diabetic C57BL/6 mouse model at 20 mg/kg, po administered as single dose 30 mins prior to glucose challenge measured up to 120 mins by OGTT. Format: functional, organism-based. Summed up: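 Male C57BL/6 mice fed 45%-fat diet for 4 weeks, given STZ 80 mg/kg i.p., then kept on high-fat diet another 4 weeks; fasting glucose ≥11.1 mmol/L counted as diabetic. After a 12 h fast, n = 6/group, oral dose in 0.5% CMC, then 2 g/kg glucose (20% solution) orally 30 min later. Tail blood at −30, 0, 15, 30, 45, 60, 120 min, read with glucose strips.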

The subject of data set [6] is Mus musculus. Briefly: Toxicity in ICR mouse assessed as hypoglycemic effect at 80 mg/kg, po measured up to 180 mins. Format: organism-based. Particulars: in vivo, 3 h. Summed up: (§3)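 Normal male ICR mice, 10 weeks, fasted overnight (12 h), n = 6 per group. Single oral dose in 0.5% CMC vehicle, no glucose load. Tail-tip blood glucose by test strips at 0, 30, 60, 90, 120 and 180 min after dosing. Mean ± SEM for six animals, Student's t-test.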

In data set [7] the test system is Mus musculus. The data set is described as follows: Decrease in plasma glucose level in ICR mouse at 20 mg/kg, po administered as single dose 30 mins prior to glucose challenge measured up to 120 mins by OGTT. Format: functional, organism-based. Summed up:
as §2

Data set [8] relates to Mus musculus. Briefly: Toxicity in ICR mouse assessed as hypoglycemic effect at 15 mg/kg, po measured up to 180 mins. The note with it: in vivo, 3 h. Format: organism-based. Summed up:
as §3

T1 sequence (O14842 whole entry): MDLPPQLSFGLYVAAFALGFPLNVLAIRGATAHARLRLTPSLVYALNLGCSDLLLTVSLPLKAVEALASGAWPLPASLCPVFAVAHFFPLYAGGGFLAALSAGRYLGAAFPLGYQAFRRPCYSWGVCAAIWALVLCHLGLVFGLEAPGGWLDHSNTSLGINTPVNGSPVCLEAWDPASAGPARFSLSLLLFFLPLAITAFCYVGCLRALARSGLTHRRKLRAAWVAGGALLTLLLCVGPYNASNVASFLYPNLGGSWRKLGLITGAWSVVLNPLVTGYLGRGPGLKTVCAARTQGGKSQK

Take `O=C(O)CC1COc2cc(OCc3cccc(N4CCCCC4)c3)ccc21` (stereo unspecified): the Activity was determined as 34.6% in data set [1] and 50.3% in data set [2].
Regarding `Cc1ccc(C)n1-c1cc(COc2ccc3c(c2)OCC3CC(=O)O)ccc1OCc1ccccc1` (stereo unspecified), in data set [1], the Activity is 40.8%.
`O=C(O)CC1COc2cc(OCc3cccc(N4CCS(=O)(=O)CC4)c3)ccc21` (stereo unspecified): the Activity in data set [1] is 8.28%; in data set [2], 25.9%.
The matching figures for `O=C(O)CC1COc2cc(OCc3cccc(N4CCOCC4)c3)ccc21` (stereo unspecified): 41.2% and 55.7%.
For `O=C(O)CC1COc2cc(OCc3cccc(N4CCSCC4)c3)ccc21` (stereo unspecified) the same measures were 38.2% and 52.2%.
Take `COc1ccc(COc2ccc3c(c2)OCC3CC(=O)O)cc1-n1c(C)ccc1C` (stereo unspecified): the Activity entry in the data set with Mus musculus [3] was “Dose-dependent effect”; in data set [1], 63.8%; in the data set with Mus musculus [6] it was “Non-toxic”. In data set [4], the EC50 was 34.7 nM. For the same compound, the outcome with Mus musculus [5] was Active.
On to `Cc1ccc(C)n1-c1cccc(COc2ccc3c(c2)OCC3CC(=O)O)c1` (stereo unspecified), for which, in data set [4], the half-maximal effective concentration (EC50) was found to be 46.9 nM. Also, the results for the Activity in data set [1] and in data set [2] were 59.9% and 71.3%, respectively.
`O=C(O)CC1COc2cc(OCc3cccc(N4CCCC4)c3)ccc21` (stereo unspecified): the Activity came to 43.7% in data set [1] and 56.3% in data set [2].
For the compound `CCOc1ccc(COc2ccc3c(c2)OCC3CC(=O)O)cc1-n1c(C)ccc1C` (stereo unspecified), in data set [4], the EC50 turned out to be 61.2 nM. Further, the Activity in data set [1] stood at 54.6%.
As for `Cc1cc(OCCCS(C)(=O)=O)cc(C)c1-c1cccc(COc2ccc3c(c2)OC[C@H]3CC(=O)O)c1`, the result with Mus musculus [7] and with Mus musculus [5] was Active.
As for `COc1ccc(Cl)cc1C(=O)NCCc1ccc(S(=O)(=O)NC(=O)NC2CCCCC2)cc1` [GLYBURIDE], the Activity entry in the data set with Mus musculus [8] is “Toxic”.
Turning to `COCc1cc(C)n(-c2cccc(COc3ccc4c(c3)OCC4CC(=O)O)c2)c1C` (stereo unspecified), in data set [1], the Activity was 31.7%.
Take `O=C(O)CC1COc2cc(OCc3cccc(-n4cccc4)c3)ccc21` (stereo unspecified): the Activity in data set [1] amounted to 28.6%; in data set [2], 41.9%.
For `Cc1cc(C(=O)N(C)C)c(C)n1-c1cccc(COc2ccc3c(c2)OCC3CC(=O)O)c1` (stereo unspecified), the Activity in data set [1] came out at 25.7%.
Consider `Cc1cccc(C)c1-c1cccc(COc2ccc3c(c2)OCC3CC(=O)O)c1` (stereo unspecified), for which the 50% effective concentration (EC50) in data set [4] amounted to 38.4 nM. Further, the Activity in data set [1] turned out to be 62.6%; in data set [2], 74.4%.

One may read the EC50 as the concentration needed to bring the measured effect to its halfway point.

The record behind these values is ChEMBL document CHEMBL3779832, “Discovery of novel pyrrole-based scaffold as potent and orally bioavailable free fatty acid receptor 1 agonists for the treatment of type 2 diabetes” (Bioorg Med Chem, 2016).
